From ChEMBL document CHEMBL3739417, “Synthesis and biological evaluation of novel 4,5-disubstituted 2H-1,2,3-triazoles as cis-constrained analogues of combretastatin A-4” (2015)

Tests used:
Assay type in all cases: functional
U-251 = assay: Growth inhibition of human U251 cells after 48 hrs by sulforhodamine B assay; conditions: U-251, 48 h; for CC50: read-out: LD50 (the source's name)
Method in brief: (§1)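 NCI-60 panel screen by SRB assay (Rubinstein method). Percentage growth taken from optical density of SRB colour, read before and 48 hrs after exposure to compound or vehicle control. All analogues first screened at 10^-5 M. Analogues giving 60% growth inhibition at that level in at least eight lines then went to a five-concentration dose-response study.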

[1] = Growth inhibition of human LOXIMVI cells after 48 hrs by sulforhodamine B assay; conditions: LOX IMVI; for CC50: read-out: LD50 (the source's name); method in brief: as §1
[2] = Growth inhibition of human SNB75 cells after 48 hrs by sulforhodamine B assay; conditions: SNB-75, 48 h; for CC50: read-out: LD50 (the source's name); method in brief: as §1
[3] = Growth inhibition of human SF295 cells after 48 hrs by sulforhodamine B assay; conditions: SF-295, 48 h; for CC50: read-out: LD50 (the source's name); method in brief: as §1
[4] = Growth inhibition of human SF268 cells after 48 hrs by sulforhodamine B assay; conditions: SF-268, 48 h; for CC50: read-out: LD50 (the source's name); method in brief: as §1
[5] = Growth inhibition of human SW620 cells after 48 hrs by sulforhodamine B assay; conditions: SW-620, 48 h; method in brief: as §1
KM12 = assay: Growth inhibition of human KM12 cells after 48 hrs by sulforhodamine B assay; conditions: KM12, 48 h; for LC50 (concentration killing 50% of cells): read-out: LD50; method in brief: as §1
HT-29 = assay: Growth inhibition of human HT-29 cells after 48 hrs by sulforhodamine B assay; conditions: HT-29, 48 h; for LC50 (concentration killing 50% of cells): read-out: LD50; method in brief: as §1
[6] = Growth inhibition of human HCT15 cells after 48 hrs by sulforhodamine B assay; conditions: HCT-15, 48 h; for CC50: read-out: LD50 (the source's name); method in brief: as §1
[7] = Growth inhibition of human HCT116 cells after 48 hrs by sulforhodamine B assay; conditions: HCT-116, 48 h; for CC50: read-out: LD50 (the source's name); method in brief: as §1
[8] = Growth inhibition of human HCC2998 cells after 48 hrs by sulforhodamine B assay; conditions: HCC 2998, 48 h; for CC50: read-out: LD50 (the source's name); method in brief: as §1
NCI-H460 = assay: Growth inhibition of human NCI-H460 cells after 48 hrs by sulforhodamine B assay; conditions: NCI-H460, 48 h; for CC50: read-out: LD50 (the source's name); method in brief: as §1
NCI-H23 = assay: Growth inhibition of human NCI-H23 cells after 48 hrs by sulforhodamine B assay; conditions: NCI-H23, 48 h; for LC50 (concentration giving 50% cell kill): read-out: LD50; method in brief: as §1
[9] = Growth inhibition of human HOP92 cells after 48 hrs by sulforhodamine B assay; conditions: HOP-92, 48 h; for CC50: read-out: LD50 (the source's name); method in brief: as §1
[10] = Growth inhibition of human HOP62 cells after 48 hrs by sulforhodamine B assay; conditions: HOP-62, 48 h; for LC50 (concentration killing 50% of cells): read-out: LD50; method in brief: as §1
A549 = assay: Growth inhibition of human A549/ATCC cells after 48 hrs by sulforhodamine B assay; conditions: A549, 48 h; for CC50: read-out: LD50 (the source's name); method in brief: as §1
SR = assay: Growth inhibition of human SR cells after 48 hrs by sulforhodamine B assay; conditions: for LC50 (concentration giving 50% net cell kill): read-out: LD50; method in brief: as §1
[11] = Growth inhibition of human RPMI8226 cells after 48 hrs by sulforhodamine B assay; conditions: RPMI-8226, 48 h; for CC50: read-out: LD50 (the source's name); method in brief: as §1
K562 = assay: Growth inhibition of human K562 cells after 48 hrs by sulforhodamine B assay; conditions: K562, 48 h; for CC50: read-out: LD50 (the source's name); method in brief: as §1
CCRF-CEM = assay: Growth inhibition of human CCRF-CEM cells after 48 hrs by sulforhodamine B assay; conditions: for LC50 (concentration killing 50% of cells): read-out: LD50; method in brief: as §1
MDA-MB-435 = assay: Growth inhibition of human MDA-MB-435 cells after 48 hrs by sulforhodamine B assay; conditions: MDA-MB-435, 48 h; for LC50 (concentration killing 50% of cells): read-out: LD50
Method in brief: (§2)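 NCI-60 sulforhodamine B screen. Compounds were first tested at a single dose of 10⁻⁵ M; hits, defined as ≥60% growth inhibition in at least eight lines, went on to a five-concentration dose–response. SRB optical density was read before and 48 h after exposure to compound or vehicle. Percentage growth was calculated from OD.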

SK-MEL-2 = assay: Growth inhibition of human SK-MEL-2 cells after 48 hrs by sulforhodamine B assay; conditions: SK-MEL-2, 48 h; for CC50: read-out: LD50 (the source's name); method in brief: as §1
SK-MEL-5 = assay: Growth inhibition of human SK-MEL-5 cells after 48 hrs by sulforhodamine B assay; conditions: SK-MEL-5, 48 h; for CC50: read-out: LD50 (the source's name); method in brief: as §1
[12] = Growth inhibition of human IGROV1 cells after 48 hrs by sulforhodamine B assay; conditions: IGROV-1, 48 h; for CC50: read-out: LD50 (the source's name); method in brief: as §1
[13] = Growth inhibition of human OVCAR3 cells after 48 hrs by sulforhodamine B assay; conditions: OVCAR-3, 48 h; for LC50 (concentration giving 50% net cell kill): read-out: LD50; method in brief: as §2
[14] = Growth inhibition of human NCI-ADR-RES cells after 48 hrs by sulforhodamine B assay; conditions: for CC50: read-out: LD50 (the source's name); method in brief: as §1
[15] = Growth inhibition of human SKOV3 cells after 48 hrs by sulforhodamine B assay; conditions: SK-OV-3, 48 h; for LC50 (concentration killing 50% of cells): read-out: LD50; method in brief: as §1
786-0 = assay: Growth inhibition of human 786-0 cells after 48 hrs by sulforhodamine B assay; conditions: 786-0, 48 h; for LC50 (concentration killing 50% of cells): read-out: LD50; method in brief: as §1
A498 = assay: Growth inhibition of human A498 cells after 48 hrs by sulforhodamine B assay; conditions: A498, 48 h; for LC50 (50% net cell kill): read-out: LD50; method in brief: as §2
ACHN = assay: Growth inhibition of human ACHN cells after 48 hrs by sulforhodamine B assay; conditions: for CC50: read-out: LD50 (the source's name); method in brief: as §1
CAKI-1 = assay: Growth inhibition of human CAKI-1 cells after 48 hrs by sulforhodamine B assay; conditions: CAKI-1, 48 h; for CC50: read-out: LD50 (the source's name); method in brief: as §1
[16] = Growth inhibition of human UO31 cells after 48 hrs by sulforhodamine B assay; conditions: UO-31, 48 h; for LC50 (concentration killing 50% of cells): read-out: LD50; method in brief: as §1
[17] = Growth inhibition of human PC3 cells after 48 hrs by sulforhodamine B assay; conditions: PC-3, 48 h; for CC50: read-out: LD50 (the source's name); method in brief: as §1
[18] = Growth inhibition of human DU145 cells after 48 hrs by sulforhodamine B assay; conditions: DU-145, 48 h; for CC50: read-out: LD50 (the source's name); method in brief: as §1
MCF7 = assay: Growth inhibition of human MCF7 cells after 48 hrs by sulforhodamine B assay; conditions: MCF7, 48 h; for CC50: read-out: LD50 (the source's name); method in brief: as §1
MDA-MB-231 = assay: Growth inhibition of human MDA-MB-231 cells after 48 hrs by sulforhodamine B assay; conditions: MDA-MB-231, 48 h; for CC50: read-out: LD50 (the source's name); method in brief: as §1
MDA-MB-468 = assay: Growth inhibition of human MDA-MB-468 cells after 48 hrs by sulforhodamine B assay; conditions: MDA-MB-468, 48 h; for CC50: read-out: LD50 (the source's name); method in brief: as §1

COc1cc(-c2n[nH]nc2-c2ccc3c(c2)OCCO3)cc(OC)c1OC
10 nM: GI50 (A498)
15 nM: GI50 (MDA-MB-468)
39 nM: GI50 [8]
< 10 nM: GI50 [2] | GI50 [3] | GI50 [5] | GI50 (KM12) | GI50 [6] | GI50 [7] | GI50 [9] | GI50 (SR) | GI50 (K562) | GI50 (MDA-MB-435) | GI50 (SK-MEL-2) | GI50 (SK-MEL-5) | GI50 [13] | GI50 [14] | GI50 [15] | GI50 (786-0) | GI50 (ACHN) | GI50 (CAKI-1) | GI50 [16] | GI50 (MCF7)
44 nM: GI50 (MDA-MB-231)
69 nM: GI50 [4]
23 nM: GI50 (A549)
> 100 µM: LD50 (concentration killing 50% of cells) [5]
25 nM: GI50 (HT-29) | GI50 (NCI-H460) | GI50 [18]
> 100000 nM: CC50 (U-251) | CC50 [1] | CC50 [2] | CC50 [3] | CC50 [4] | LC50 (concentration killing 50% of cells) (KM12) | LC50 (concentration killing 50% of cells) (HT-29) | CC50 [6] | CC50 [7] | CC50 [8] | CC50 (NCI-H460) | LC50 (concentration giving 50% cell kill) (NCI-H23) | CC50 [9] | LC50 (concentration killing 50% of cells) [10] | CC50 (A549) | LC50 (concentration giving 50% net cell kill) (SR) | CC50 [11] | CC50 (K562) | LC50 (concentration killing 50% of cells) (CCRF-CEM) | LC50 (concentration killing 50% of cells) (MDA-MB-435) | CC50 (SK-MEL-2) | CC50 (SK-MEL-5) | CC50 [12] | LC50 (concentration giving 50% net cell kill) [13] | CC50 [14] | LC50 (concentration killing 50% of cells) [15] | LC50 (concentration killing 50% of cells) (786-0) | LC50 (50% net cell kill) (A498) | CC50 (ACHN) | CC50 (CAKI-1) | LC50 (concentration killing 50% of cells) [16] | CC50 [17] | CC50 [18] | CC50 (MCF7) | CC50 (MDA-MB-231) | CC50 (MDA-MB-468)
20 nM: GI50 (U-251)
34 nM: GI50 (CCRF-CEM)
33 nM: GI50 [11] | GI50 [12]
48 nM: GI50 (NCI-H23)
18 nM: GI50 [1] | GI50 [10] | GI50 [17]

COc1ccc(-c2n[nH]nc2-c2cc(OC)cc(OC)c2)cc1
> 100000 nM: CC50 (U-251) | CC50 [1] | CC50 [2] | CC50 [3] | CC50 [4] | LC50 (concentration killing 50% of cells) (KM12) | LC50 (concentration killing 50% of cells) (HT-29) | CC50 [6] | CC50 [7] | CC50 [8] | CC50 (NCI-H460) | LC50 (concentration giving 50% cell kill) (NCI-H23) | CC50 [9] | LC50 (concentration killing 50% of cells) [10] | CC50 (A549) | LC50 (concentration giving 50% net cell kill) (SR) | CC50 [11] | CC50 (K562) | LC50 (concentration killing 50% of cells) (CCRF-CEM) | LC50 (concentration killing 50% of cells) (MDA-MB-435) | CC50 (SK-MEL-2) | CC50 (SK-MEL-5) | CC50 [12] | LC50 (concentration giving 50% net cell kill) [13] | CC50 [14] | LC50 (concentration killing 50% of cells) [15] | LC50 (concentration killing 50% of cells) (786-0) | LC50 (50% net cell kill) (A498) | CC50 (ACHN) | CC50 (CAKI-1) | LC50 (concentration killing 50% of cells) [16] | CC50 [17] | CC50 [18] | CC50 (MCF7) | CC50 (MDA-MB-231) | CC50 (MDA-MB-468)
76 nM: GI50 [1]
46 nM: GI50 [8] | GI50 [15] | GI50 (MDA-MB-231)
27 nM: GI50 (SK-MEL-5)
30 nM: GI50 [5] | GI50 (KM12)
11 nM: GI50 [3]
42 nM: GI50 [17]
51 nM: GI50 [12]
177 nM: GI50 [4]
145 nM: GI50 (ACHN)
10 nM: TGI (MDA-MB-435)
38 nM: GI50 (U-251) | GI50 (NCI-H23)
37 nM: GI50 (A549) | GI50 [11]
< 10 nM: GI50 [6] | GI50 [7] | GI50 [9] | GI50 (SR) | GI50 (K562) | GI50 (MDA-MB-435) | GI50 [14] | GI50 (A498)
25 nM: GI50 [10] | GI50 (MCF7)
> 100 µM: LD50 (concentration killing 50% of cells) [5]
34 nM: GI50 (NCI-H460)
14 nM: GI50 [2]
23 nM: GI50 (MDA-MB-468)
50 nM: GI50 (CAKI-1)
56 nM: GI50 (SK-MEL-2)
32 nM: GI50 (CCRF-CEM)
15 nM: GI50 (786-0)
45 nM: GI50 [18]
20 nM: GI50 [16]
24 nM: GI50 [13]
48 nM: GI50 (HT-29)
